# Measurements from ChEMBL document CHEMBL1156179 (J Med Chem, 2010).
# Assays:
# [1] = target: T1, Adenosine receptor A1 (Homo sapiens, UniProt P30542); test: Displacement of [3H]CCPA from human cloned adenosine A1 receptor expressed in CHO cells; format: cell-based
# T1 sequence (P30542 whole entry): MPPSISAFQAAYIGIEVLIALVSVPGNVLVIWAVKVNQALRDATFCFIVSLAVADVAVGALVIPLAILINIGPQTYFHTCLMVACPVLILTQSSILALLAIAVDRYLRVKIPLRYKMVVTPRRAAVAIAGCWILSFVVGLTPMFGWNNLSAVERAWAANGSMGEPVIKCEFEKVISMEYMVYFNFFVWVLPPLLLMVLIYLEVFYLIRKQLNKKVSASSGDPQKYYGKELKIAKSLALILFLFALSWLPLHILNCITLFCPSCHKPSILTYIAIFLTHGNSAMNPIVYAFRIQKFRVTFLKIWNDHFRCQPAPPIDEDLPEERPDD
# Procedure, shortened: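 CHO membranes with hA1 receptor, from 1000g 4 min spin then 100000g 30 min. Incubated 3 h at 25 °C with 1 nM [3H]CCPA, 0.2 U/mL adenosine deaminase, 20 μg protein in 50 mM Tris/HCl pH 7.4 and graded compound. Nonspecific binding with 1 mM theophylline.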
# [2] = target: Adenosine receptor A2a (Homo sapiens, UniProt P29274); test: Displacement of [3H]NECA from human cloned adenosine A2a receptor expressed in CHO cells; format: cell-based
# Procedure, shortened: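 hA2A-CHO membranes, prepared by two-step centrifugation, were incubated with 30 nM [3H]NECA, 50 μg protein and graded compound under the A1 binding conditions. Nonspecific binding with 100 μM R-PIA.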
# [3] = target: T2, Adenosine receptor A3 (Homo sapiens, UniProt P0DMS8); test: Displacement of [3H]NECA from human cloned adenosine A3 receptor expressed in CHO cells; format: cell-based
# T2 sequence (P0DMS8 whole entry): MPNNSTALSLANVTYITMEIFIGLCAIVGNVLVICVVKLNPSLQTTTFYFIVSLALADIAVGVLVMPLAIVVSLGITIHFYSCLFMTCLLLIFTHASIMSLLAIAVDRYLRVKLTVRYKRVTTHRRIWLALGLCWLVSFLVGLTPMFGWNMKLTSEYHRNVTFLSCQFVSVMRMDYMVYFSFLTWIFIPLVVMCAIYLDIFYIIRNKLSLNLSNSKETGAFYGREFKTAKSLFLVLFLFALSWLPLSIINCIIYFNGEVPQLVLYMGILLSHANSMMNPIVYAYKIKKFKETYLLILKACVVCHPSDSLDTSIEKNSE
# [4] = target: T3, Adenosine receptor A2b (Homo sapiens, UniProt P29275); test: Antagonist activity at human cloned adenosine A2b receptor expressed in CHO cells assessed as inhibition of NECA-stimulated cAMP accumulation; format: functional, cell-based
# T3 sequence (P29275 whole entry): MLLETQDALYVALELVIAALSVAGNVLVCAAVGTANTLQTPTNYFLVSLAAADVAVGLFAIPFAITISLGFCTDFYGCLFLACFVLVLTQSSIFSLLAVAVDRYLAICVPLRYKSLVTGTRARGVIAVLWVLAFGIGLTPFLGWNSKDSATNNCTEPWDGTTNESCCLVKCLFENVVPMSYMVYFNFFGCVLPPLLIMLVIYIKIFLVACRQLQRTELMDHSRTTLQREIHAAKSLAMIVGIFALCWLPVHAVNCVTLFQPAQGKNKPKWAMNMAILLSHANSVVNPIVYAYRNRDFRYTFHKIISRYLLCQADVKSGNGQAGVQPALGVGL
# Procedure, shortened: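 Membranes from CHO cells with hA2B receptor, prepared by a single 30 min spin at 54000g and resuspended in 50 mM Tris/HCl pH 7.4, used fresh. Antagonist inhibition of NECA-stimulated adenylyl cyclase gave IC50 by Hill fit; Ki from Cheng–Prusoff.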
# [5] = target: Adenosine receptors; A1 & A3 (Homo sapiens) (UniProt P30542+P0DMS8); test: Selectivity ratio of Ki for human adenosine A1 receptor to Ki for human adenosine A3
# [6] = species on record: Homo sapiens; test: Selectivity ratio of Ki for human adenosine A2A receptor to Ki for human adenosine A3
# Sequence of Adenosine receptor A2a (P29274 whole entry): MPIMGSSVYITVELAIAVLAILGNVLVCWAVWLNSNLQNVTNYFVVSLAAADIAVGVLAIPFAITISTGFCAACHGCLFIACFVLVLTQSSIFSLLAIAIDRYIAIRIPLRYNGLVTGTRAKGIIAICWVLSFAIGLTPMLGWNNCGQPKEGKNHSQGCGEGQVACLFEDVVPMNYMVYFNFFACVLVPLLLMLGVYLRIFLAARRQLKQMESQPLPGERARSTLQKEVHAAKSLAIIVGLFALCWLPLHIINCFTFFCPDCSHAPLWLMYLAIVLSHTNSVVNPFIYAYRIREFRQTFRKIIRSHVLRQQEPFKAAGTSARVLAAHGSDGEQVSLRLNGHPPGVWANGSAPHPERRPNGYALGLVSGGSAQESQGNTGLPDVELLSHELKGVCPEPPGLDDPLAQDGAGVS
Ki [1] [nM],Ki [2] [nM],Ki [3] [nM],Ki [4] [nM],Ratio Ki [5],Ratio Ki [6],SMILES
> 10000,> 10000,6.94,> 10000,> 1440,> 1440,Cn1cc2c(nc(N(C(=O)c3ccccc3)C(=O)c3ccccc3)n3nc(-c4ccc(Cl)cc4)nc23)n1
121,83.8,565,> 10000,0.21,0.15,CCn1ncc2c1nc(N)n1nc(-c3ccc(Cl)cc3)nc21
,,,,867,522,Cn1cc2c(nc(NC(=O)Cc3ccccc3)n3nc(-c4ccco4)nc23)n1
339,121,75,> 10000,4.52,1.61,Cn1cc2c(nc(N)n3nc(-c4ccccc4)nc23)n1
313,963,23.9,> 10000,13.1,40.3,O=C(Nc1nc2nn(CCc3ccccc3)cc2c2nc(-c3ccccc3)nn12)c1ccccc1
> 30000,> 100000,0.241,> 10000,> 124000,> 415000,COc1ccc(-c2nc3c4cn(C)nc4nc(NC(=O)Cc4ccccc4)n3n2)cc1
622,324,5,> 10000,124,64.8,Cn1cc2c(nc(NC(=O)c3ccccc3)n3nc(-c4ccccc4)nc23)n1
24400,> 100000,0.345,> 10000,70700,> 290000,Cn1cc2c(nc(NC(=O)Cc3ccccc3)n3nc(-c4ccc(Br)cc4)nc23)n1
2890,1500,38.6,> 10000,74.9,38.9,Cn1cc2c(nc(N)n3nc(-c4ccc(Br)cc4)nc23)n1
4860,2020,72.4,> 10000,67.1,27.9,Cn1cc2c(nc(N)n3nc(-c4ccc(Cl)cc4)nc23)n1
1010,355,31.4,> 10000,32.2,11.3,Cn1cc2c(nc(N)n3nc(-c4ccc(F)cc4)nc23)n1
,,,,0.33,0.009,Cn1cc2c(nc(N)n3nc(-c4ccco4)nc23)n1
270,> 100000,153,> 10000,1.76,> 654,O=C(Nc1nc2nn(CCc3ccccc3)cc2c2nc(-c3ccc(Br)cc3)nn12)c1ccccc1
23200,23900,0.624,> 10000,37200,38300,Cn1cc2c(nc(NC(=O)Cc3ccccc3)n3nc(-c4ccc([N+](=O)[O-])cc4)nc23)n1
9730,1190,16.7,> 10000,583,71.3,COc1ccc(-c2nc3c4cn(C)nc4nc(N)n3n2)cc1
562,778,0.108,> 10000,5200,7200,Cn1cc2c(nc(NC(=O)Cc3ccccc3)n3nc(-c4ccccc4)nc23)n1

Ki [1] [nM],Ki [2] [nM],Ki [3] [nM],Ki [4] [nM],Ratio Ki [5],Ratio Ki [6],SMILES
> 30000,> 100000,56.4,> 10000,> 532,> 1770,Cn1cc2c(nc(NC(=O)c3ccccc3)n3nc(-c4ccc([N+](=O)[O-])cc4)nc23)n1
39.1,127,50.6,> 10000,0.773,2.51,Nc1nc2nn(CCc3ccccc3)cc2c2nc(-c3ccc(F)cc3)nn12
2290,2540,0.201,> 10000,11400,12600,Cn1cc2c(nc(NC(=O)Cc3ccccc3)n3nc(-c4ccc(F)cc4)nc23)n1
> 10000,> 10000,6.88,> 10000,> 1450,> 1450,COc1ccc(-c2nc3c4cn(C)nc4nc(N(C(=O)c4ccccc4)C(=O)c4ccccc4)n3n2)cc1
4850,8320,0.248,> 10000,19600,33500,Cn1cc2c(nc(NC(=O)Cc3ccccc3)n3nc(-c4ccc(Cl)cc4)nc23)n1
> 30000,> 100000,5.24,> 10000,> 5730,> 19100,Cn1cc2c(nc(NC(=O)c3ccccc3)n3nc(-c4ccc(Br)cc4)nc23)n1
> 30000,> 100000,2.1,> 10000,> 14300,> 47600,COc1ccc(-c2nc3c4cn(C)nc4nc(NC(=O)c4ccccc4)n3n2)cc1
> 300000,> 10000,655,> 10000,> 458,> 15.3,Cn1cc2c(nc(N)n3nc(-c4ccc([N+](=O)[O-])cc4)nc23)n1
1570,843,68.7,> 10000,22.9,12.3,CCn1cc2c(nc(N)n3nc(-c4ccc(Cl)cc4)nc23)n1
> 30000,> 100000,2.82,> 10000,> 10600,> 35500,Cn1cc2c(nc(NC(=O)c3ccccc3)n3nc(-c4ccc(Cl)cc4)nc23)n1
498,> 30000,221,> 10000,2.25,> 136,Nc1nc2nn(CCc3ccccc3)cc2c2nc(-c3ccc(Br)cc3)nn12
2530,> 100000,3.43,> 10000,738,> 29200,Cn1cc2c(nc(NC(=O)c3ccccc3)n3nc(-c4ccc(F)cc4)nc23)n1
289,1400,25,> 10000,11.6,56,COc1ccc(-c2nc3c4cn(CCc5ccccc5)nc4nc(N)n3n2)cc1
204,2180,79.7,> 10000,2.56,27.4,Nc1nc2nn(CCc3ccccc3)cc2c2nc(-c3ccc(Cl)cc3)nn12
74.8,196,76.7,> 10000,0.975,2.56,Nc1nc2nn(CCc3ccccc3)cc2c2nc(-c3ccccc3)nn12
